Our source for the logP, inhibition and inhibition of growth values is ChEMBL document CHEMBL3272197, “Synthesis and in vitro evaluation of 8-hydroxyquinoline analogs as inhibitors of dental plaque” (J Med Chem, 1976).

Series [1] in a line: 1-Octanol-water partition coefficient, log P of the compound after 90 mins. The class given is physicochemical. The method, boiled down:
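Partitioning between 1-octanol and water. Phase volume ratio and sample amount set so that the aqueous-layer absorbance fell mostly between 0.2 and 0.9 in a 1-cm cell. The aqueous concentration was read spectrophotometrically and the octanol concentration was taken by difference. P = C_octanol/C_H2O. At least triplicate determinations used different sample amounts, and the mean log P is reported.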

The test system of series [2] is Streptococcus mutans. As to the kind of experiment: Antibacterial activity against Streptococcus mutans 6715 assessed as inhibition of plaque formation in human teeth at 10^-1 M after 24 hrs. The conditions noted are these: Streptococcus mutans, 6715, 24 h. Format: functional. The method in brief:
(§1)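 Sterilized extracted human teeth were immersed in Me2SO solutions of compound for two 1-min periods, each followed by 1-min air exposure. Teeth were then washed in distilled water for 5 min and incubated anaerobically at 37° in sucrose-containing trypticase broth with S. mutans.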

For series [3], the system named is Streptococcus mutans. As to the kind of experiment: Antibacterial activity against Streptococcus mutans 6715 assessed as inhibition of plaque formation in human teeth at 10^-1 M after 48 hrs. Format: functional. The conditions noted are these: Streptococcus mutans, 6715, 48 h. The method in brief: as §1
Series [4] has as its system Streptococcus mutans. The series is described as follows: Antibacterial activity against Streptococcus mutans 6715 assessed as inhibition of plaque formation in human teeth at 10^-2 M after 24 hrs. Particulars: Streptococcus mutans, 6715, 24 h. The class given is functional. The method in brief:
as §1

Series [5] concerns Streptococcus mutans. As to the kind of experiment: Antibacterial activity against Streptococcus mutans 6715 assessed as inhibition of plaque formation in human teeth at 10^-2 M after 48 hrs. The class given is functional. The conditions noted are these: Streptococcus mutans, 6715, 48 h. The method, boiled down:
as §1

Series [6] has as its system Streptococcus mutans. As to the kind of experiment: Antibacterial activity against Streptococcus mutans 6715 assessed as growth inhibition at 10^-4 M after 24 hrs. The conditions noted are these: Streptococcus mutans, 6715, 24 h; read-out: GI. Format: functional. The method, boiled down:
(§2)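 Test compounds as HCl salts were added in aqueous solution to sterile trypticase broth with 50% sucrose stock, then inoculated with a 24-hr culture of S. mutans 6715. Cultures were incubated anaerobically (Gaspak) at 37°. Bacterial growth was scored at 24 and 48 hr, with a solvent control run concurrently.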

The test system of series [7] is Streptococcus mutans. As to the kind of experiment: Antibacterial activity against Streptococcus mutans 6715 assessed as growth inhibition at 10^-4 M after 48 hrs. Particulars: Streptococcus mutans, 6715, 48 h; read-out: GI. The class given is functional. The method in brief:
as §2

For series [8], the system named is Streptococcus mutans. The series is described as follows: Antibacterial activity against Streptococcus mutans 6715 assessed as growth inhibition at 10^-5 M after 24 hrs. Format: functional. The conditions noted are these: Streptococcus mutans, 6715, 24 h; read-out: GI. The method, boiled down: as §2
The subject of series [9] is Streptococcus mutans. The series is described as follows: Antibacterial activity against Streptococcus mutans 6715 assessed as growth inhibition at 10^-5 M after 48 hrs. Format: functional. Particulars: Streptococcus mutans, 6715, 48 h; read-out: GI. The method, boiled down:
as §2

In series [10] the test system is Streptococcus mutans. As to the kind of experiment: Antibacterial activity against Streptococcus mutans 6715 assessed as growth inhibition at 10^-6 M after 24 hrs. Format: functional. Particulars: Streptococcus mutans, 6715, 24 h; read-out: GI. The method, boiled down: as §2
The test system of series [11] is Streptococcus mutans. As to the kind of experiment: Antibacterial activity against Streptococcus mutans 6715 assessed as growth inhibition at 10^-6 M after 48 hrs. Format: functional. The conditions noted are these: Streptococcus mutans, 6715, 48 h; read-out: GI. The method in brief:
as §2

One may read the logP as the decadic logarithm of the partition coefficient of the neutral form, usually between octanol and water. A high value points to a more lipophilic compound. A word on the inhibition: it is the relative decrease from the control value, in per cent. In turn, `Oc1ccc(F)c2cccnc12` [listing 1 of 2 here] gave a logP at 1.5 h in series [1] of 2.3. Moreover, the inhibition at 100000 µM in [2] and in series [3] was 80% throughout. In addition, the inhibition at 10000 µM in series [4] stood at 80%; in series [5], 60%.
`OCc1ccc(O)c2ncccc12` [listing 1 of 2 here] had a logP at 1.5 h in series [1] of 1. Further, the inhibition at 100000 µM in series [2] and in [3] was 0% each time.
Consider `O=Cc1ccc(O)c2ncccc12` [listing 1 of 2 here], for which the logP at 1.5 h in series [1] stood at 1.63. The inhibition at 100000 µM in series [2] was found to be 100%; in series [3], 80%. In addition, the inhibition at 10000 µM in series [4] and in [5] was 40% throughout.
In series [1], `COCc1ccc(O)c2ncccc12` [listing 1 of 2 here] returned a logP at 1.5 h of 1.78. In addition, the inhibition at 100000 µM was 80% in series [2] and 60% in series [3]. For the same molecule, the inhibition at 10000 µM in [4] and in [5] was 20% in each case.
`Oc1ccc(I)c2cccnc12` [listing 1 of 2 here] yielded a logP at 1.5 h in [1] of 3.27. In addition, the inhibition at 100000 µM in series [2] and in [3] was 100% each time. Moreover, the inhibition at 10000 µM in series [4] was 80%; in series [5], 20%.
Take `CC(=O)c1ccc(O)c2ncccc12` [listing 1 of 2 here]: the logP at 1.5 h in [1] turned out to be 1.8. Also, the inhibition at 100000 µM in series [2] and in [3] was 100% throughout. For the same molecule, the inhibition at 10000 µM in series [4] and in series [5] was 60% each time.
Take `N#CCc1ccc(O)c2ncccc12` [listing 1 of 2 here]: the logP at 1.5 h in series [1] is 1.81. For the same molecule, the inhibition at 100000 µM in series [2] and in series [3] was 80% each time. In addition, the inhibition at 10000 µM in series [4] and in [5] was 0% each time.
`COC(=O)Cc1ccc(O)c2ncccc12` [listing 1 of 2 here] returned a logP at 1.5 h in series [1] of 1.59. Besides, the inhibition at 100000 µM in series [2] and in [3] was 100% each time. The inhibition at 10000 µM is 20% in series [4] and 0% in series [5].
In series [1], `CCOC(=O)Cc1ccc(O)c2ncccc12` [listing 1 of 2 here] registered a logP at 1.5 h of 2.26. The inhibition at 100000 µM in [2] was found to be 100%; in series [3] it was 80%. The inhibition at 10000 µM worked out at 20% in series [4] and 0% in series [5].
For the molecule `Oc1cccc2cccnc12`, the inhibition of growth at 100 µM in [6] and in [7] was 100% each time. For the same molecule, the inhibition of growth at 10 µM in series [8] and in [9] was 100% throughout. Moreover, the inhibition of growth at 1 µM in series [10] and in series [11] was 0% each time.
Turning to `CC(=O)c1ccc(O)c2ncccc12` [listing 2 of 2 here], the inhibition of growth at 100 µM in series [6] and in series [7] was 100% each time. Besides, the inhibition of growth at 10 µM was 100% in series [8] and 0% in [9]. Moreover, the inhibition of growth at 1 µM in series [10] and in series [11] was 0% throughout.
Regarding `OCc1ccc(O)c2ncccc12` [listing 2 of 2 here], the inhibition of growth at 100 µM in [6] and in [7] was 0% each time.
As for `N#CCc1ccc(O)c2ncccc12` [listing 2 of 2 here], the figures for the inhibition of growth at 100 µM in series [6] and in series [7] were 80% and 20%, respectively. Further, the inhibition of growth at 10 µM in series [8] stood at 0%.
On to `COC(=O)Cc1ccc(O)c2ncccc12` [listing 2 of 2 here], for which the inhibition of growth at 100 µM in [6] and in series [7] was 100% each time. The inhibition of growth at 10 µM in series [8] is 60%; in series [9] it was 0%. Moreover, the inhibition of growth at 1 µM in [10] and in series [11] was 0% in each case.
As for `CCOC(=O)Cc1ccc(O)c2ncccc12` [listing 2 of 2 here], the inhibition of growth at 100 µM in series [6] and in series [7] was 100% in each case. Moreover, the values for the inhibition of growth at 10 µM in [8] and in series [9] were 100% and 0%, respectively. The inhibition of growth at 1 µM in series [10] and in series [11] was 0% each time.
For the molecule `Oc1ccc(I)c2cccnc12` [listing 2 of 2 here], the inhibition of growth at 100 µM in series [6] and in series [7] was 100% in each case. Moreover, the inhibition of growth at 10 µM came to 100% in [8] and 60% in [9]. Moreover, the inhibition of growth at 1 µM in series [10] and in series [11] was 0% in each case.
Turning to `O=Cc1ccc(O)c2ncccc12` [listing 2 of 2 here], the inhibition of growth at 100 µM in [6] and in series [7] was 100% throughout. The inhibition of growth at 10 µM in series [8] turned out to be 0%.
Consider `O=C(O)Cc1ccc(O)c2ncccc12` [listing 1 of 2 here], for which the inhibition at 100000 µM in [2] and in series [3] was 0% throughout.
In [1], `Oc1ccc(O)c2ncccc12` [listing 1 of 2 here] had a logP at 1.5 h of 1.42. Moreover, the results for the inhibition at 100000 µM in [2] and in series [3] were 60% and 0%, respectively. The inhibition at 10000 µM in series [4] and in [5] was 0% each time.
Regarding `Oc1ccc(F)c2cccnc12` [listing 2 of 2 here], the inhibition of growth at 100 µM in series [6] and in series [7] was 100% each time. Further, the inhibition of growth at 10 µM was 80% in series [8] and 0% in series [9]. Moreover, the inhibition of growth at 1 µM in [10] and in [11] was 0% in each case.
Take `O=C(O)Cc1ccc(O)c2ncccc12` [listing 2 of 2 here]: the inhibition of growth at 100 µM in [6] and in [7] was 0% each time.
With `COCc1ccc(O)c2ncccc12` [listing 2 of 2 here], the inhibition of growth at 100 µM turned out to be 100% in series [6] and 80% in [7]. Moreover, the inhibition of growth at 10 µM in series [8] came out at 0%.
As for `Oc1ccc(O)c2ncccc12` [listing 2 of 2 here], the inhibition of growth at 100 µM in [6] and in [7] was 0% in each case.
In [1], `Oc1cccc2cccnc12` [OXYQUINOLINE] displayed a logP at 1.5 h of 1.94. Further, the inhibition at 100000 µM in series [2] and in series [3] was 100% each time. Also, the inhibition at 10000 µM in series [4] and in series [5] was 0% in each case.
